From article PMC5033602 (Investigative Ophthalmology & Visual Science, 2016)
Where two headings read alike, the source gives them in different places.

Tests used:
ARPE-19 cells [1] = assay: Cell death; assay type: cell-based, human; conditions: for Number of dead cells under oxidative stress: H2O2 (600 μM for SCR comparison), dead cell protease activity
Procedure, shortened: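 ARPE-19 cells (passages 27–40) grown in DMEM/F-12 with 10% FBS at 37°C, 5% CO₂, plated at 2 × 10⁴ cells/well (96-well) and cultured to confluency (72 h). Serum-starved 8 h in 0.5% serum, then exposed 16 h to H₂O₂ (600 μM for scrambled-control comparison) plus TNF-α (10 ng/mL) with test peptides. Dead-cell protease activity read by CytoTox-Glo; duplicate wells ± SD.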

ARPE-19 cells [2] = assay: Detection of reactive oxygen species; assay type: cell-based, human; conditions: increasing H2O2 with or without 10 ng/mL TNF-α
Procedure, shortened: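 Confluent ARPE-19 cells in 96-well black plates were serum-starved (0.5% serum, 8 h), then given increasing H₂O₂ with or without 10 ng/mL TNF-α, plus test peptide. CellRox Green was added 30 min before the end point, and fluorescence was read at ex 485/em 520 nm. Triplicate wells per point; each experiment was run twice.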

5-LOX = assay: Immunoblot, 5-LOX protein in ARPE-19 lysates; assay type: cell-based, human; conditions: H2O2 plus 10 ng/mL TNF-α, 8 hours
Procedure, shortened: (§1)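 ARPE-19 cells (passages 27–40) were grown in DMEM/F-12 with 10% FBS at 37°C, 5% CO₂ to confluency and starved in 0.5% serum for 8 h. They were then exposed to graded H₂O₂ with 10 ng/mL TNF-α for 8 h. Total lysates were run on SDS-PAGE and immunoblotted, then stripped and reprobed for β-tubulin as loading control. Duplicate wells; each experiment at least twice.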

PEDF-R = assay: Immunoblot, PEDF-R protein in ARPE-19 lysates; assay type: cell-based, human; conditions: H2O2 plus 10 ng/mL TNF-α, 8 hours
Procedure, shortened: as §1

ARPE-19 cells [3] = assay: Pyknotic nuclei counting; assay type: cell-based, human; conditions: 600 μM H2O2, 16 hours, Hoechst stain
Procedure, shortened: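 ARPE-19 cells were serum-starved, then treated with 600 μM H₂O₂ and test peptide together for 16 h. Cells were fixed in methanol (15 min, RT) and stained with 5 μM Hoechst in PBS (15 min, RT). Five random fields per well were imaged, and pyknotic nuclei were counted as a percentage of total cells.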

ALOX5 = assay: RT-PCR, ALOX5 mRNA in ARPE-19; assay type: cell-based, human; conditions: H2O2 200, 400, 500, 600, 800 μM plus 10 ng/mL TNF-α, 8 hours, relative to 18S, duplicate wells
Procedure, shortened: (§2)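 Confluent ARPE-19 cells were starved in 0.5% serum for 8 h, then treated with H₂O₂ plus TNF-α. Total RNA was purified on silica columns, and 1 μg was reverse transcribed with SuperScript III. mRNA was measured by semiquantitative real-time RT-PCR with gene-specific primers and 18S primers as internal control.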

PNPLA2 = assay: RT-PCR, PNPLA2 mRNA in ARPE-19; assay type: cell-based, human; conditions: H2O2 200, 400, 500, 600, 800 μM plus 10 ng/mL TNF-α, 8 hours, relative to 18S, duplicate wells
Procedure, shortened: as §2

ARPE-19 cells [4] = assay: Cell viability; assay type: cell-based, human
Procedure, shortened: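 ARPE-19 cells (passages 27–40; DMEM/F-12, 10% FBS, 37°C, 5% CO₂) were plated at 2 × 10⁴ cells/well and grown to confluence (72 h). After 8 h starvation in 0.5% serum, cells received increasing H₂O₂ plus TNF-α (10 ng/mL), with or without test peptide, for 16 h. Relative live-cell numbers came from intracellular ATP luminescence; each point is the mean of duplicate wells.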

ARPE-19 cells [5] = conditions: cited from earlier work
primary pig RPE cells [6] = assay: Cell viability; assay type: cell-based; conditions: 50-250 μM H2O2, 10 ng/mL TNF-α
Procedure, shortened: (§3)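 Primary pig RPE cultures plated at 2 × 10⁴ cells/well (96-well) and grown to confluence (72 h), then exposed to H₂O₂ with TNF-α (10 ng/mL) and test peptide for the indicated time. Live cells were measured as intracellular ATP luminescence (CellTiter-Glo) and dead cells as dead-cell protease luminescence (CytoTox-Glo), with lysis reagent added for total-cell signal. Relative cell numbers are from duplicate wells.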

PEDF = conditions: peptides from Leu159-Met325 of PEDF-R; cited from earlier work
primary pig RPE cells [7] = assay: Cell death; assay type: cell-based; conditions: pig primary RPE; H2O2/TNF-α
Procedure, shortened: as §3

PEDF-R (PNPLA2) = conditions: cited from earlier work
human recombinant 5-LOX = assay: His-tag pull-down assay, 5-LOX and PEDF-R; assay type: binding; conditions: 5-LOX 250 ng, PEDF-R ∼350 and 700 ng, 0.1 M sodium phosphate, 50 mM NaCl, 0.1% NP-40, 4°C, 2 hours, Ni-NTA, Western blot

H-KRLQFEPRNYPSLLSTALPNILFRRLGGKFQDMRELCVYL-OH [SCR]
Number of dead cells under oxidative stress (ARPE-19 cells [1]): did not decrease the number of dead cells

TNF-α
ROS production, presence versus absence of TNF-α (ARPE-19 cells [2]): comparable under both conditions

OO [H2O2]
5-LOX protein level (5-LOX): paralleled those for expression of their respective genes
PEDF-R protein level (PEDF-R): paralleled those for expression of their respective genes
Pyknotic nuclei level (ARPE-19 cells [3]): resulted in an increase
ALOX5 mRNA level (ALOX5): remained unchanged
PNPLA2 mRNA level (PNPLA2): decreased the levels of PNPLA2
Relative cell numbers with increasing H2O2 (ARPE-19 cells [4]; 100-1000 μM H2O2, 10 ng/mL TNF-α, 16 hours): concentration-dependent decrease in cell numbers
Death mechanism of ARPE-19 cells (ARPE-19 cells [5]; 400 and 600 μM H2O2): apoptosis
Death mechanism of ARPE-19 cells (ARPE-19 cells [5]; H2O2 higher than 600 μM): necrosis
Death mechanism of ARPE-19 cells (ARPE-19 cells [5]; TNF-α (10 ng/mL) and 400 to 800 μM H2O2): apoptotic mechanism via caspase activation
Relative cell numbers with increasing H2O2 (primary pig RPE cells [6]): concentration-dependent decrease in cell numbers

E5b: PEDF-R peptide Ile^193-Leu^232, overlapping P1 (ICPQDSSTNIHELRVTNTSIQFNLRNLYRLSKALFPPEPL)
PEDF-binding affinity (PEDF): retain the PEDF-binding affinity of PEDF-R
Pyknotic nuclei level (ARPE-19 cells [3]): resulted in a decrease of pyknotic nuclei level
Number of dead cells under oxidative stress (ARPE-19 cells [1]): decreased cell death of RPE cells undergoing oxidative stress
Protection from oxidative stress-induced cell death (summary) (ARPE-19 cells [1]; H2O2/TNF-α): protected ARPE-19 and pig primary RPE cells from oxidative stress–induced cell death in a specific and concentration-dependent fashion
Protection from oxidative stress-induced cell death (summary) (primary pig RPE cells [7]): protected ARPE-19 and pig primary RPE cells from oxidative stress–induced cell death in a specific and concentration-dependent fashion
Cell viability under oxidative stress (ARPE-19 cells [4]; H2O2/TNF-α, ATP live cell biomarker, duplicate wells): promoted cell viability

B1: CGI-58: protein that stimulates PEDF-R (PNPLA2) activity (protein, UniProt Q8WTS1 2-349, looked up)
1-acylglycerol-3-phosphate …: AAEEEEVDSADTGERSGWLTGWLPTWCPTSISHLKEAEEKMLKCVPCTYKKEPVRISNGNKIWTLKFSHNISNKTPLVLLHGFGGGLGLWALNFGDLCTNRPVYAFDLLGFGRSSRPRFDSDAEEVENQFVESIEEWRCALGLDKMILLGHNLGGFLAAAYSLKYPSRVNHLILVEPWGFPERPDLADQDRPIPVWIRALGAALTPFNPLAGLRIAGPFGLSLVQRLRPDFKRKYSSMFEDDTVTEYIYHCNVQTPSGETAFKNMTIPYGWAKRPMLQRIGKMHPDIPVSVIFGARSCIDGNSGTSIQSLRPHSYVKTIAILGAGHYVYADQPEEFNQKVKEICDTVD
Effect on PEDF-R (PNPLA2) enzyme activity (PEDF-R (PNPLA2)): stimulated

B2: His6-tag-PEDF-R: human recombinant His6/Xpress-tagged PEDF-R made by cell-free in vitro protein synthesis (protein)
chain: MFPREKTWNISFAGCGFLGVYYVGVASCLREHAPFLVANATHIYGASAGALTATALVTGVCLGEAGAKFIEVSKEARKRFLGPLHPSFNLVKIIRSFLLKVLPADSHEHASGRLGISLTRVSDGENVIISHFNSKDELIQANVCSGFIPVYCGLIPPSLQGVRYVDGGISDNLPLYELKNTITVSPFSGESDICPQDSSTNIHELRVTNTSIQFNLRNLYRLSKALFPPEPLVLREMCKQGYRDGLRFLQRNGLLNRPNPLLALPPARPHGPEDKDQAVESAQAEDYSQLPGEDHILEHLPARLNEALLEACVEPTDLLTTLSNMLPVRLATAMMVPYTLPLESALSFTIRLLEWLPDVPEDIRWMKEQTGSICQYLVMRAKRKLGRHLPSRLPEQVELRRVQSLPSVPLSCAAYREALPGWMRNNLSLGDALAKWEECQRQLLLGLFCTNVAFPPEALRMRAPADPAPAPADPASPQHQLAGPAPLLSTPAPEARPVIGALGL
modifications: left off: His6, end not stated, kept | Xpress, end not stated, kept
Bound 5-LOX in pull-down with His6-tag-PEDF-R (human recombinant 5-LOX): proportional increase of bound 5-LOX
Bound 5-LOX in pull-down with His6-tag-PEDF-R (human recombinant 5-LOX; listed as His6/Xpress-tagged PEDF-R): via ionic interactions

B3: PEDF: pigment epithelium-derived factor, stimulates PEDF-R (protein, UniProt P36955 20-418, looked up)
Pigment epithelium-derived …: QNPASPPEEGSPDPDSTGALVEEEDPFFKVPVNKLAAAVSNFGYDLYRVRSSTSPTTNVLLSPLSVATALSALSLGAEQRTESIIHRALYYDLISSPDIHGTYKELLDTVTAPQKNLKSASRIVFEKKLRIKSSFVAPLEKSYGTRPRVLTGNPRLDLQEINNWVQAQMKGKLARSTKEIPDEISILLLGVAHFKGQWVTKFDSRKTSLEDFYLDEERTVRVPMMSDPKAVLRYGLDSDLSCKIAQLPLTGSMSIIFFLPLKVTQNLTLIEESLTSEFIHDIDRELKTVQAVLTVPKLKLSYEGEVTKSLQEMKLQSLFDSPDFSKITGKPIKLTQVEHRAGFEWNEDGAGTTPSPGLQPAHLTFPLDYHLNQPFIFVLRDTDTGALLFIGKILDPRGP
Effect on PEDF-R (PNPLA2) enzyme activity (PEDF-R (PNPLA2)): stimulated

B4: G0S2: G(0)/G(1) switch gene 2, inhibits PEDF-R (PNPLA2) (protein, UniProt P27469 1-103, looked up)
G0/G1 switch protein 2: METVQELIPLAKEMMAQKRKGKMVKLYVLGSVLALFGVVLGLMETVCSPFTAARRLRDQEAAVAELQAALERQALQKQALQEKGKQQDTVLGGRALSNRQHAS
Effect on PEDF-R (PNPLA2) enzyme activity (PEDF-R (PNPLA2)): inhibited

B5: perilipin 5: protein that inhibits PEDF-R (PNPLA2) activity (protein, UniProt Q00G26 1-463, looked up)
Perilipin-5: MSEEEAAQIPRSSVWEQDQQNVVQRVVALPLVRATCTAVCDVYSAAKDRHPLLGSACRLAENCVCGLTTRALDHAQPLLEHLQPQLATMNSLACRGLDKLEEKLPFLQQPSETVVTSAKDVVASSVTGVVDLARRGRRWSVELKRSVSHAVDVVLEKSEELVDHFLPMTEEELAALAAEAEGPEVGSVEDQRRQQGYFVRLGSLSARIRHLAYEHSVGKLRQSKHRAQDTLAQLQETLELIDHMQCGVTPTAPACPGKVHELWGEWGQRPPESRRRSQAELETLVLSRSLTQELQGTVEALESSVRGLPAGAQEKVAEVRRSVDALQTAFADARCFRDVPAAALAEGRGRVAHAHACVDELLELVVQAVPLPWLVGPFAPILVERPEPLPDLADLVDEVIGGPDPRWAHLDWPAQQRAWEAEHRDGSGNGDGDRMGVAGDICEQEPETPSCPVKHTLMPELDF
Effect on PEDF-R (PNPLA2) enzyme activity (PEDF-R (PNPLA2)): inhibited
